In brackets after ≈: the same amount, converted by molar mass.
Legend:
Talaromyces funiculosus [1] = experiment: microbe, parasite or virus in culture; type: functional; conditions: BAM22 ATCC 11797, 168 h
Paecilomyces variotii [2] = experiment: microbe, parasite or virus in culture; type: functional; conditions: BAM19 ATCC 18502, 168 h
Trichoderma viride [3] = experiment: Antifungal activity against Trichoderma viride Pers after 7 days by microtiter method; type: functional; conditions: 168 h
Aspergillus versicolor [4] = experiment: microbe, parasite or virus in culture; type: functional; conditions: BAM8 ATCC 11730, 168 h
Penicillium cyclopium [5] = experiment: Antifungal activity against Penicillium cyclopium Westling after 7 days by microtiter method; type: functional; conditions: 168 h
Aspergillus niger [6] = experiment: microbe, parasite or virus in culture; type: functional; conditions: van Tiegen BAM4 ATCC 6275, 168 h
Chaetomium globosum [7] = experiment: microbe, parasite or virus in culture; type: functional; conditions: BAM12 ATCC 6205, 168 h
Aureobasidium pullulans [8] = experiment: microbe, parasite or virus in culture; type: functional; conditions: BAM10 ATCC 9348, 168 h
Trichoderma viride [9] = experiment: Fungicidal activity against Trichoderma viride Pers after 7 days by microtiter method; type: functional; conditions: 168 h
Procedure, shortened: (§1)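 Single-spore isolates kept on PDA slants. Spore suspensions ([…] CFU/mL) taken from two-week slants. Compound stock was 10 mg in 200 µL methanol; 10 µL of stock added to 100 µL PDA (39 g/L) per well, then 10 µL spores. Incubated aerobically 7 days, 28±1°C, RH >95%, dark. Growth scored on a three-point scale (+/±/−). Triplicates, with untreated and IPBC controls.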

MDA-MB-231 = experiment: cells; type: functional, cell-based; conditions: Homo sapiens, MDA-MB-231, 72 h
DLD-1 = experiment: cells; type: functional, cell-based; conditions: Homo sapiens, DLD-1, 72 h
Penicillium cyclopium [10] = experiment: Fungicidal activity against Penicillium cyclopium Westling after 7 days by microtiter method; type: functional; conditions: 168 h
Procedure, shortened: as §1

Chaetomium globosum [11] = experiment: Fungicidal activity against Chaetomium globosum BAM12 ATCC 6205 after 7 days by microtiter method; type: functional; conditions: BAM12 ATCC 6205, 168 h
Procedure, shortened: as §1

Aureobasidium pullulans [12] = experiment: Fungicidal activity against Aureobasidium pullulans BAM10 ATCC 9348 after 7 days by microtiter method; type: functional; conditions: BAM10 ATCC 9348, 168 h
Procedure, shortened: as §1

MCF7 = experiment: cells; type: functional, cell-based; conditions: Homo sapiens, MCF7, 72 h
SK-OV-3 [13] = experiment: cells; type: functional, cell-based; conditions: Homo sapiens, SK-OV-3, 72 h
Aspergillus versicolor [14] = experiment: Fungicidal activity against Aspergillus versicolor BAM8 ATCC 11730 after 7 days by microtiter method; type: functional; conditions: BAM8 ATCC 11730, 168 h
Procedure, shortened: as §1

cells = type: cell-based; conditions: Homo sapiens, 72 h
SK-OV-3 [15] = experiment: cells; type: functional, cell-based; conditions: Homo sapiens, SK-OV-3, 72 h; remark: listed apart in the source
Paecilomyces variotii [16] = experiment: Fungicidal activity against Paecilomyces variotii BAM19 ATCC 18502 after 7 days by microtiter method; type: functional; conditions: BAM19 ATCC 18502, 168 h
Procedure, shortened: as §1

LoVo = experiment: cells; type: functional, cell-based; conditions: Homo sapiens, 72 h
Talaromyces funiculosus [17] = experiment: Fungicidal activity against Penicillium funiculosum BAM22 ATCC 11797 after 7 days by microtiter method; type: functional; conditions: BAM22 ATCC 11797, 168 h
Procedure, shortened: as §1

Aspergillus niger [18] = experiment: Fungicidal activity against Aspergillus niger van Tiegen BAM4 ATCC 6275 after 7 days by microtiter method; type: functional; conditions: van Tiegen BAM4 ATCC 6275, 168 h
Procedure, shortened: as §1

SMILES | MFC (Talaromyces funiculosus [1]) | MFC (Paecilomyces variotii [2]) | MFC (Trichoderma viride [3]) | MFC (Aspergillus versicolor [4]) | MIC (Penicillium cyclopium [5]) | MFC (Aspergillus niger [6]) | MIC (Chaetomium globosum [7]) | MIC (Aureobasidium pullulans [8]) | IC50 (MDA-MB-231) | IC50 (DLD-1) | IC50 (MCF7) | IC50 (SK-OV-3 [13]) | IC50 (cells) | IC50 (SK-OV-3 [15]) | IC50 (LoVo) | also measured
CCCSc1ccc2c(cc1=O)[C@@H](NC(C)=O)CCc1cc(OC)c(OC)c(OC)c1-2 | > 4000 µg/mL | > 4000 µg/mL | > 4000 µg/mL | > 4000 µg/mL | > 4000 µg/mL | > 4000 µg/mL | > 4000 µg/mL | > 4000 µg/mL | – | – | – | – | – | – | – | –
CCCCSc1ccc2c(cc1=O)[C@@H](N)CCc1cc(OC)c(OC)c(OC)c1-2 | 1000 µg/mL (≈ 2.41 mM) | 1000 µg/mL (≈ 2.41 mM) | 2000 µg/mL (≈ 4.81 mM) | > 4000 µg/mL | 260 µg/mL (≈ 0.626 mM) | > 4000 µg/mL | 130 µg/mL (≈ 0.313 mM) | 260 µg/mL (≈ 0.626 mM) | 4180 nM | 720 nM | 1460 nM | 9 nM | 2170 nM | 62 nM | 1870 nM | MFC (Trichoderma viride [9]): 2000 µg/mL (≈ 4.81 mM); MFC (Penicillium cyclopium [10]): 260 µg/mL (≈ 0.626 mM); MFC (Chaetomium globosum [11]): 130 µg/mL (≈ 0.313 mM); MFC (Aureobasidium pullulans [12]): 260 µg/mL (≈ 0.626 mM); MFC (Aspergillus versicolor [14]): > 4000 µg/mL; MFC (Paecilomyces variotii [16]): 1000 µg/mL (≈ 2.41 mM); MFC (Talaromyces funiculosus [17]): 1000 µg/mL (≈ 2.41 mM); MFC (Aspergillus niger [18]): > 4000 µg/mL
CCSc1ccc2c(cc1=O)[C@@H](N)CCc1cc(OC)c(OC)c(OC)c1-2 | > 4000 µg/mL | > 4000 µg/mL | > 4000 µg/mL | > 4000 µg/mL | > 4000 µg/mL | > 4000 µg/mL | > 4000 µg/mL | > 4000 µg/mL | 3550 nM | 510 nM | 1620 nM | 305 nM | 150 nM | 409 nM | 390 nM | –
CCSc1ccc2c(cc1=O)[C@@H](NC(C)=O)CCc1cc(OC)c(OC)c(OC)c1-2 | > 4000 µg/mL | > 4000 µg/mL | > 4000 µg/mL | > 4000 µg/mL | > 4000 µg/mL | > 4000 µg/mL | > 4000 µg/mL | > 4000 µg/mL | – | – | – | – | – | – | – | –
CCCCSc1ccc2c(cc1=O)[C@@H](NC(C)=O)CCc1cc(OC)c(OC)c(OC)c1-2 | > 4000 µg/mL | > 4000 µg/mL | > 4000 µg/mL | > 4000 µg/mL | > 4000 µg/mL | > 4000 µg/mL | > 4000 µg/mL | > 4000 µg/mL | – | – | – | – | – | – | – | –
COc1cc2c(c(OC)c1OC)-c1ccc(SC(C)C)c(=O)cc1[C@@H](NC(C)=O)CC2 | > 4000 µg/mL | > 4000 µg/mL | > 4000 µg/mL | > 4000 µg/mL | > 4000 µg/mL | > 4000 µg/mL | > 4000 µg/mL | > 4000 µg/mL | – | – | – | – | – | – | – | –
